Data taken from ChEMBL document CHEMBL1275556, “High prevalence of plasmid-mediated quinolone resistance genes qnr and aac(6')-Ib-cr in clinical isolates of Enterobacteriaceae from nine teaching hospitals in China” (2008).
In brackets after ≈: the same amount, converted by molar mass.

How the values were obtained:
Enterobacter cloacae [1] = test: Antimicrobial activity against aac(6')-Ib-cr-positive Enterobacter cloacae FJ63T harboring qnrS gene by agar dilution method in presence of Tazobactam; format: functional
Method in brief: (§1)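 MICs were determined by the CLSI agar dilution method (M7-A7) and interpreted against CLSI M100-S17 breakpoints.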

Citrobacter freundii [2] = test: Antimicrobial activity against aac(6')-Ib-cr-positive Citrobacter freundii JN1T by agar dilution method in presence of Tazobactam; format: functional
Method in brief: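 MIC by CLSI agar dilution (M7-A7), with categories interpreted per CLSI M100-S17.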

Escherichia coli [3] = test: Antimicrobial activity against aac(6')-Ib-cr-positive Escherichia coli FJ3T harboring wild-type GyrA, ParC, GyrB and qnrB genes by agar dilution method in presence of Tazobactam; format: functional
Method in brief: (§2)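 Transconjugants came from conjugation of qnr and/or aac(6')-Ib-cr donors into azide-resistant E. coli J53. […] MICs were measured by CLSI agar dilution (M7-A7) and interpreted per M100-S17.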

Enterobacter cloacae [4] = test: Antimicrobial activity against aac(6')-Ib-cr-negative Enterobacter cloacae SH39T harboring qnrA gene by agar dilution method in presence of Tazobactam; format: functional; method in brief: as §1
Citrobacter freundii [5] = test: Antimicrobial activity against aac(6')-Ib-cr-negative Citrobacter freundii JN64 harboring GyrA T83I, wild-type ParC, GyrB and qnrA genes by agar dilution method in presence of Tazobactam; format: functional; method in brief: as §1
Enterobacter cloacae [6] = test: Antimicrobial activity against aac(6')-Ib-cr-negative Enterobacter cloacae GZ47T harboring qnrB gene by agar dilution method in presence of Tazobactam; format: functional; method in brief: as §1
Escherichia coli [7] = test: Antimicrobial activity against aac(6')-Ib-cr-negative Escherichia coli PU12T harboring wild-type GyrA, GyrB, ParC and qnrS genes by agar dilution method in presence of Tazobactam; format: functional; method in brief: as §2
Citrobacter freundii [8] = test: Antimicrobial activity against aac(6')-Ib-cr-positive Citrobacter freundii PU55T harboring wild-type GyrA, ParC, GyrB and qnrA genes by agar dilution method in presence of Tazobactam; format: functional; method in brief: as §1
Enterobacter cloacae [9] = test: Antimicrobial activity against aac(6')-Ib-cr-negative Enterobacter cloacae FJ61 harboring GyrA S83I, GyrA D87A, ParC S80I mutant, wild-type GyrB and qnrS genes by agar dilution method in presence of Tazobactam; format: functional; method in brief: as §1
Escherichia coli [10] = test: Antimicrobial activity against Escherichia coli J53 harboring wild-type GyrA, ParC, GyrB genes by agar dilution method in presence of beta-lactamase inhibitor Tazobactam; format: functional
Method in brief: (§3)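 MICs measured by CLSI agar dilution (M7-A7) and interpreted against CLSI M100-S17 breakpoints. Strains were clinical Enterobacteriaceae isolates or the azide-resistant E. coli J53 recipient.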

Klebsiella pneumoniae [11] = test: Antimicrobial activity against aac(6')-Ib-cr-positive Klebsiella pneumoniae GZ40T harboring qnrB gene by agar dilution method
Enterobacter cloacae [12] = test: Antimicrobial activity against aac(6')-Ib-cr-negative Enterobacter cloacae FJ67T harboring qnrS gene by agar dilution method in presence of clavulanic acid; format: functional
Method in brief: (§4)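 Transconjugants came from conjugation of qnr and/or aac(6')-Ib-cr-carrying donors with azide-resistant E. coli J53. […] MICs were determined by CLSI agar dilution (M7-A7) and interpreted by M100-S17.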

Escherichia coli [13] = test: Antimicrobial activity against aac(6')-Ib-cr-negative Escherichia coli PU12T harboring wild-type GyrA, GyrB, ParC and qnrS genes by agar dilution method in presence of clavulanic acid; format: functional; method in brief: as §4
Enterobacter cloacae [14] = test: Antimicrobial activity against aac(6')-Ib-cr-negative Enterobacter cloacae GZ47T harboring qnrB gene by agar dilution method; format: functional
Enterobacter cloacae [15] = test: Antimicrobial activity against aac(6')-Ib-cr-negative Enterobacter cloacae FJ67 harboring […] and qnrS genes by agar dilution method; format: functional
Enterobacter cloacae [16] = test: Antimicrobial activity against aac(6')-Ib-cr-positive Enterobacter cloacae FJ63T harboring qnrS gene by agar dilution method in presence of clavulanic acid; format: functional; method in brief: as §4
Citrobacter freundii [17] = test: Antimicrobial activity against aac(6')-Ib-cr-positive Citrobacter freundii JS33 harboring GyrA T83I mutant, wild-type ParC, GyrB, qnrA and qnrB genes by agar dilution method in presence of clavulanic acid; format: functional
Method in brief: (§5)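 MICs were determined by CLSI agar dilution (M7-A7) and interpreted by CLSI M100-S17 breakpoints. The curator's line names the β-lactamase inhibitor added.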

Enterobacter cloacae [18] = test: Antimicrobial activity against aac(6')-Ib-cr-negative Enterobacter cloacae WH42 harboring wild-type GyrA, ParC, GyrB and qnrA genes by agar dilution method in presence of clavulanic acid; format: functional; method in brief: as §1
Citrobacter freundii [19] = test: Antimicrobial activity against aac(6')-Ib-cr-negative Citrobacter freundii JN64 harboring GyrA T83I, wild-type ParC, GyrB and qnrA genes by agar dilution method in presence of clavulanic acid; format: functional; method in brief: as §1
Enterobacter cloacae [20] = test: Antimicrobial activity against aac(6')-Ib-cr-negative Enterobacter cloacae GZ51T harboring qnrA gene by agar dilution method in presence of clavulanic acid; format: functional; method in brief: as §4
Citrobacter freundii [21] = test: Antimicrobial activity against aac(6')-Ib-cr-positive Citrobacter freundii JS33T harboring qnrA gene by agar dilution method; format: functional; method in brief: as §1
Escherichia coli [22] = test: Antimicrobial activity against Escherichia coli J53 harboring wild-type GyrA, ParC, GyrB genes by agar dilution method in presence of beta-lactamase inhibitor clavulanic acid; format: functional; method in brief: as §5
Klebsiella pneumoniae [23] = test: Antimicrobial activity against aac(6')-Ib-cr-negative Klebsiella pneumoniae SY22 harboring GyrA S83I, ParC S80I mutant, wild-type GyrB and qnrS genes by agar dilution method; format: functional; method in brief: as §1
Citrobacter freundii [24] = test: Antimicrobial activity against aac(6')-Ib-cr-positive Citrobacter freundii TJ15T harboring wild-type GyrA, ParC, GyrB genes by agar dilution method; format: functional; method in brief: as §1
Klebsiella pneumoniae [25] = test: Antimicrobial activity against aac(6')-Ib-cr-negative Klebsiella pneumoniae SY22T harboring qnrS gene by agar dilution method; format: functional; method in brief: as §1
Citrobacter freundii [26] = test: Antimicrobial activity against aac(6')-Ib-cr-positive Citrobacter freundii PU55T harboring wild-type GyrA, ParC, GyrB and qnrA genes by agar dilution method
Enterobacter cloacae [27] = test: Antimicrobial activity against aac(6')-Ib-cr-negative Enterobacter cloacae GZ47T harboring qnrB gene by agar dilution method in presence of clavulanic acid; format: functional; method in brief: as §1
Enterobacter cloacae [28] = test: Antimicrobial activity against aac(6')-Ib-cr-positive Enterobacter cloacae FJ63T harboring qnrS gene by agar dilution method; format: functional
Enterobacter cloacae [29] = test: Antimicrobial activity against aac(6')-Ib-cr-negative Enterobacter cloacae FJ67T harboring qnrS gene by agar dilution method; format: functional
Citrobacter freundii [30] = test: Antimicrobial activity against aac(6')-Ib-cr-positive Citrobacter freundii PU55 harboring GyrA T83I, ParC S80I mutant, wild-type GyrB, qnrA genes by agar dilution method; format: functional; method in brief: as §1
Enterobacter cloacae [31] = test: Antimicrobial activity against aac(6')-Ib-cr-negative Enterobacter cloacae GZ51T harboring qnrA gene by agar dilution method; format: functional
Klebsiella pneumoniae [32] = test: Antimicrobial activity against aac(6')-Ib-cr-positive Klebsiella pneumoniae SY26T harboring wild-type GyrA, ParC, GyrB and qnrB genes by agar dilution method in presence of clavulanic acid; format: functional; method in brief: as §4
Enterobacter cloacae [33] = test: Antimicrobial activity against aac(6')-Ib-cr-negative Enterobacter cloacae FJ61 harboring GyrA S83I, GyrA D87A, ParC S80I mutant, wild-type GyrB and qnrS genes by agar dilution method in presence of clavulanic acid; format: functional; method in brief: as §3

In the case of `CCN1CCN(C(=O)N[C@@H](C(=O)N[C@@H]2C(=O)N3[C@@H]2SC(C)(C)[C@@H]3C(=O)O)c2ccccc2)C(=O)C1=O` [PIPERACILLIN], the MIC (Enterobacter cloacae [1]) is reported as 2 µg/mL, the MIC (Citrobacter freundii [2]) is reported as 2 µg/mL and the MIC (Escherichia coli [3]) is reported as 1 µg/mL. For the same molecule, the MIC (Enterobacter cloacae [4]) was 1 µg/mL, the MIC (Citrobacter freundii [5]) was greater than 256 µg/mL and the MIC (Enterobacter cloacae [6]) was 2 µg/mL. It also gave an MIC (Escherichia coli [7]) of 1 µg/mL, an MIC (Citrobacter freundii [8]) of 4 µg/mL and an MIC (Enterobacter cloacae [9]) of 8 µg/mL. For the same molecule, the MIC (Escherichia coli [10]) was 1 µg/mL.
`CO/N=C(\C(=O)N[C@@H]1C(=O)N2C(C(=O)O)=C(COC(C)=O)CS[C@H]12)c1csc(N)n1` [CEFOTAXIME] was tested, and the MIC (Klebsiella pneumoniae [11]) was 0.032 µg/mL (≈ 0.0703 µM), the MIC (Enterobacter cloacae [12]) was 0.032 µg/mL and the MIC (Escherichia coli [13]) was 0.032 µg/mL. The MIC (Enterobacter cloacae [14]) was 0.25 µg/mL (≈ 0.549 µM), the MIC (Enterobacter cloacae [15]) was 256 µg/mL (≈ 562 µM) and the MIC (Enterobacter cloacae [16]) was 0.032 µg/mL. The MIC (Citrobacter freundii [17]) was 64 µg/mL, the MIC (Enterobacter cloacae [18]) was 256 µg/mL and the MIC (Citrobacter freundii [19]) was 128 µg/mL. It also gave an MIC (Enterobacter cloacae [20]) of 0.032 µg/mL, an MIC (Citrobacter freundii [21]) of 0.125 µg/mL (≈ 0.274 µM) and an MIC (Escherichia coli [22]) of 0.032 µg/mL. For the same molecule, the MIC (Klebsiella pneumoniae [23]) was 2 µg/mL (≈ 4.39 µM), the MIC (Citrobacter freundii [24]) was 0.125 µg/mL (≈ 0.274 µM) and the MIC (Klebsiella pneumoniae [25]) was 0.5 µg/mL (≈ 1.1 µM). The MIC (Citrobacter freundii [26]) was 0.064 µg/mL (≈ 0.141 µM), the MIC (Enterobacter cloacae [27]) was 0.5 µg/mL and the MIC (Enterobacter cloacae [28]) was 32 µg/mL (≈ 70.3 µM). For the same molecule, the MIC (Enterobacter cloacae [29]) was 64 µg/mL (≈ 141 µM), the MIC (Citrobacter freundii [30]) was 128 µg/mL (≈ 281 µM) and the MIC (Enterobacter cloacae [31]) was 32 µg/mL (≈ 70.3 µM). For the same molecule, the MIC (Klebsiella pneumoniae [32]) was 0.032 µg/mL and the MIC (Enterobacter cloacae [33]) was 8 µg/mL.
